HKDC1 inh = inhibitors of human hexokinase HKDC1 | recombinant HKDC1, G6PDH/diaphorase resazurin coupled fluorescence | inhibition, % at 20 µM | 340,000 compounds, 0.16% hits;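 active means inhibition above about 35% when tested at 20 µM, limit read from the data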;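 further: plate controls were DMSO wells with enzyme for no effect and DMSO wells lacking enzyme for full effect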
Target sequence (Q2TB90 whole entry, looked up): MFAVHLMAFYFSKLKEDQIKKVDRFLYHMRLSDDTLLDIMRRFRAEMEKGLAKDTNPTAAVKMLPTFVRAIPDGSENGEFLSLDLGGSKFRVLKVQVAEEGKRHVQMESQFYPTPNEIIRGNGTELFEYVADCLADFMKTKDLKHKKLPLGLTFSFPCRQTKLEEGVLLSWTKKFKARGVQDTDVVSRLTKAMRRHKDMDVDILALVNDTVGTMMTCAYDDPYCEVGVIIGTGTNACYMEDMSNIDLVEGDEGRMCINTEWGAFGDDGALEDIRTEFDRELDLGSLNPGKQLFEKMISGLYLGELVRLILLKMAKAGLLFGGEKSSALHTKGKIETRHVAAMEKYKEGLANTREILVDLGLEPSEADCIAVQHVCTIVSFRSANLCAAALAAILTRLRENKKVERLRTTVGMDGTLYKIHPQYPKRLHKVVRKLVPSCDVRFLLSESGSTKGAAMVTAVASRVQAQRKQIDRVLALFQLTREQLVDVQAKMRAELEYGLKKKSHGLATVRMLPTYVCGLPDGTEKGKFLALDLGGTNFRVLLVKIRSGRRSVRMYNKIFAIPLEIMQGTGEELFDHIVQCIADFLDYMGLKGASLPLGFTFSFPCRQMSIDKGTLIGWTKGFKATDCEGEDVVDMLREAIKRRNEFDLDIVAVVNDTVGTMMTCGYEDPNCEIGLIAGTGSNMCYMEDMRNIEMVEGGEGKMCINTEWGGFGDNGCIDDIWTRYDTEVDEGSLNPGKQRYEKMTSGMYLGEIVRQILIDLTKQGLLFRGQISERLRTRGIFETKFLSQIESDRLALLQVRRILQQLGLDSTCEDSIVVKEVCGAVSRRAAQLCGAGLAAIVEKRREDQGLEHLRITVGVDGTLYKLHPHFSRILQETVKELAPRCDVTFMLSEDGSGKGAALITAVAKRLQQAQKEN
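Assay system: recombinant HKDC1 hexokinase; detection: coupled resazurin fluorescence, excitation 525 nm, emission 613 nm; benchmarks: DMSO-plus-enzyme-mix negative control, buffer-substituted positive control; compound dosing: single 20 µM dose; schedule: 90 min at room temperature in dark; also added: glucose plus 1 mM ATP as hexokinase substrates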
G6PDH counter = counter-screen for G6PDH assay hits: L. mesenteroides G6PDH inhibition | AID 1020 | 200,000 compounds, 0.12% hits | Purified L. mesenteroides G6PDH, diaphorase/resazurin coupled fluorescence, 45 min | inhibition, % at 5 µM; in the data active means inhibition above about 50%
PfG6PD inh = PfG6PD (Plasmodium falciparum) enzyme inhibition. PfGluPho enzyme, NADPH resazurin-diaphorase fluorescence. inhibition, % at 20 µM. 350,000 compounds, 0.78% hits. AID 504690;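 active means inhibition reaching at least a set limit at 20 µM in the primary screen, cut at about 59% in these data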;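 further: 0% = DMSO wells with substrate and 100% = DMSO wells lacking glucose-6-phosphate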
Tb hexokinase = blocks Trypanosoma brucei hexokinase 1 activity; recombinant TbHK1, G6PDH-coupled NADH A340; inhibition, % at 10 µM; 220,000 compounds, 0.11% hits; AID 1430;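 active means inhibition of 50% or more in the single-dose primary screen; inactive means inhibition below 50%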
Diaph inh CS = inhibits diaphorase or chemically oxidizes, flagging diaphorase assay artifacts; diaphorase resazurin-to-resorufin fluorescence, NADH, 16 min; bacterial (C. kluyveri) enzyme, not human; inhibition, % at 20 µM; 190,000 compounds, 0.69% hits;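 active means primary screen inhibition at 20 µM above a set limit, cut at about 50% in these data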;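 further: plate controls were DMSO with full reaction for no effect and wells lacking NADH for full effect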
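Assay system: diaphorase enzyme from Clostridium kluyveri. Quantity: enzyme working solution with 0.14 U/mL diaphorase. Schedule: reaction incubation of 16 min at room temperature. Technique: resorufin fluorescence, excitation 544 nm, emission 590 nm. Controls: No-NADH positive control and DMSO neutral control.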
* marks the source's active call; other numbers are inactive results; nt = not tested or not shown. Rows were chosen to be rich in hits. Some 1.3% of all compounds tested hit in one or more screens of this group.

SMILES	HKDC1 inh	G6PDH counter	PfG6PD inh	Tb hexokinase	Diaph inh CS
C#CCOCCOCCOCCNc1nc(N2CCN(C(=O)[C@H](CCCCN)n3cc([C@@H](N)C(C)CC)nn3)CC2)nc(N2CCN(C(=O)[C@H](Cc3cc4ccccc4[nH]3)n3cc([C@@H](N)CC(C)C)nn3)CC2)n1 (some centres undefined)	4	-10	60*	-2	-67
O=C(CCNC(=O)c1ccco1)Nc1ccc(N2CCOCC2)cc1	-3	5	8	2	6
CCCN(CCC)C(=O)c1cc([N+](=O)[O-])cc2c1-c1ccc([N+](=O)[O-])cc1C2=C(C#N)C#N	41*	nt	54	-3	nt
Cc1ccc2cc(CCNC(=O)c3ccc(C)c([N+](=O)[O-])c3)c(=O)[nH]c2c1	9	-2	-44	0	59*
Cc1ccc(S(=O)(=O)N2CCN(C(=O)c3cc4c(s3)CCCC4)CC2)cc1	5	nt	4	nt	nt
CCN(CCCNC(=O)CNC(=O)c1nn(-c2ccc(OC)cc2OC)c(=O)c2ccccc12)c1cccc(C)c1	-4	nt	12	nt	nt
O=C(Cc1ccc(Cl)cc1)Oc1cccc2cccnc12	2	63*	-21	4	42
O=C1C2C3C=CC(C3)C2C(=O)N1CNc1ccc(O)cc1 (centres undefined)	nt	42	nt	nt	64*
CCC1(C)Cc2c(sc3nnn(Cc4ccccc4Cl)c(=O)c23)CO1 (centres undefined)	-6	4	21	-2	57*
COc1ccc(NC(=O)CC2SC(N)=NC2=O)c([N+](=O)[O-])c1 (centres undefined)	-5	14	9	-3	8
CCOC(=O)C1CCN(S(=O)(=O)c2ccc(-c3ccccn3)s2)CC1	3	nt	-15	3	nt
O=c1c2sc3ccccc3c2[nH]c(=S)n1CCN1CCOCC1	4	0	12	-7	56*
O=c1[nH]sc2ccccc12	-5	2	65*	3	-12
c1ccc2c3c(cc(N4CCOCC4)c2c1)OC1(N2CCOCC2)CCCCC1O3 (centres undefined)	18	50*	42	-5	25
Cc1ccc(CNC(=O)c2ccc3c(=O)[nH]c4c(C(=O)NCC5CCCO5)sc(=S)n4c3c2)cc1 (centres undefined)	23	5	-4	-8	79*
COc1cc(CN2CCN(C(=O)CC(C)C)CC2)cc(OC)c1O	-12	53*	-3	-1	39
Brc1c(NC2=NCCN2)ccc2nccnc12	nt	26	nt	-11	59*
COc1ccc2cc(C(N)=O)/c(=N/NC(=O)c3ccco3)oc2c1	3	-17	27	-2	76*
N/C(COc1ncn(-c2ccccc2)n1)=N\S(=O)(=O)c1ccc(Cl)cc1Cl	-8	12	16	0	61*
COc1ccc(F)cc1S(=O)(=O)n1cc(C)nc1-c1ccccc1	-1	15	-9	2	1
CCOC(=O)c1c(C)[nH]c(C)c1S(=O)(=O)NCc1ccc(OCC)cc1	2	nt	1	nt	nt
COc1ccc(Cl)cc1S(=O)(=O)N1CCN=C1Cc1ccccc1	-4	nt	19	nt	nt
Cc1ccc(S(=O)(=O)/N=C2/C=C(Sc3ncn[nH]3)C(=O)c3ccccc32)c(C)c1	nt	37	nt	20	69*
COc1ccc(CN2CCN(C(=O)c3cc(OC)c(OC)c(OC)c3)CC2)cc1OC	-7	1	-4	-4	18
CC1=C(C#N)C(=O)NC(=O)/C1=C\c1ccc(-c2cc(C)c(C)cc2[N+](=O)[O-])o1	23	28	30	-4	61*
SMILES	HKDC1 inh	G6PDH counter	PfG6PD inh	Tb hexokinase	Diaph inh CS
Cc1ccc(Cc2c(-c3ccc(C)cc3)nc3ccc(Br)cn23)cc1	nt	nt	48	nt	nt
O=c1ccc2cc3c([nH]c4ccc(Br)cc43)oc-2c1O	nt	16	nt	8	76*
CNC(=O)N(O)C1N(/N=C/c2cccnc2)C(=S)SC1(C)C (centres undefined)	-2	nt	9	-37	nt
COC(=O)CCC(=O)OC1(C)C(=O)C=C2C=C(C3CC3)N(C(CO)CO)C=C2C1=O (centres undefined)	17	nt	52	-26	nt
CC(C)(C)c1ccc(OCc2ccc(C(=O)N/N=C3\CC4CC=CC34)cc2)cc1 (centres undefined)	-2	-16	6	3	11
Cc1sc(NC(=S)Nc2ccc(F)cc2)c(C(N)=O)c1C	-6	12	20	-12	58*
COc1c2ccoc2c(OC[C@@H](O)C(C)(C)O)c2oc(=O)ccc12	-3	15	9	-10	20
Cc1cc(C)c2c(n1)sc1c(N3CCN(C)CC3)ncnc12	9	nt	43	-20	nt
O=S(=O)(c1ccc(NC(=S)NCCC(c2ccccc2)c2ccccc2)cc1)N1CCOCC1	4	10	4	-13	3
COc1cc(C)ccc1N(CCCN1C(=O)c2cccc3cccc(c23)C1=O)C(=O)c1cccs1	11	-23	27	-11	72*
Cc1ccc2nc3c(cc(S(=O)(=O)c4ccccc4)c(=N)n3Cc3ccco3)c(=O)n2c1	1	-2	5	-10	52*
O=C(COc1ccc(Cl)cc1Cl)NC(=S)Nc1ccccc1C(=O)O	nt	8	nt	3	53*
COc1ccc(/C=C/C(=O)c2ccc([N+](=O)[O-])o2)cc1	31	nt	29	nt	nt
NC(=O)c1sc2nc3c(c(-c4ccco4)c2c1N)CCC3	4	-4	9	-9	81*
CN(C)c1ccc(NC2=C(Cl)C(=O)c3ccccc3C2=O)cc1	-21	51*	29	-3	27
CCOC(=O)CSc1nc2c(sc(=S)n2-c2ccccc2)c(=O)n1-c1ccc(OC)cc1OC	-3	nt	65*	nt	nt
O=C1CCCN1Cc1ccccc1	-8	nt	2	nt	nt
Nc1c(C(=O)NC2CC2)sc2nc3c(c(-c4ccco4)c12)CC/C3=C/c1ccco1	28	13	36	-10	87*
COc1ccc(NC(=O)CSc2nc3c(c(-c4cccs4)c2C#N)CN(C)CC3)cc1OC	-1	14	43	-5	57*
Cc1ccc(-n2nnnc2Sc2ccc(S(=O)(=O)NCCN(C)C)cc2[N+](=O)[O-])cc1	21	10	0	1	53*
CCOP(=O)(OCC)c1nc(/C=C/c2ccccc2)oc1NCc1ccc(OC)cc1	12	8	8	-33	52*
CC(C)CC(=O)Nc1ccccc1Oc1ccccc1	3	13	7	-8	8
CCC(C)NC(=O)NC1C(NC(=O)NC(C)CC)N(C)C(=O)N1C (centres undefined)	-2	-2	16	3	8
O=C(O)/C=C/C(=O)NCCc1ccc(Cl)cc1	0	nt	-5	-9	nt
CCSCC(C)(C)n1[nH]c2ccccc2c1=O	nt	nt	14	nt	nt
CCCCNC(=O)CSc1nc2ccc(C)cc2[nH]1	-4	3	0	3	7
Cc1cc(C)nc(SCC(=O)N/N=C/c2cccnc2)n1	-6	nt	-4	nt	nt
Cc1ccc(NC2=C/C(=N/S(=O)(=O)c3cccs3)c3ccccc3C2=O)cc1	7	50*	30	11	16
Cc1ccc2c(c1)nc(NCCCO)n2C	-4	2	-4	-1	2
COc1cccc(-c2c(C(=O)N/N=C/c3sccc3C)nnn2-c2nonc2N)c1	3	nt	91*	nt	nt
